ChEMBL document CHEMBL1811788, “Chaxamycins A-D, bioactive ansamycins from a hyper-arid desert Streptomyces sp” (2011)
In brackets after ≈: the same amount, converted by molar mass.

Assays:
[1] = tested on: Staphylococcus aureus; assay: Antibacterial activity against Staphylococcus aureus RN4220 after 18 hrs by microtiter plate reader assay; type: functional; conditions: RN4220, 18 h
Method in brief: (§1)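 S. aureus grown in Müller-Hinton broth to early stationary phase, diluted to OD650 = 0.0005. Broth microdilution in triplicate, with at least two independent cultures per strain. Test compound (32–0.016 μg/mL) and rifampicin control (0.03–0.001 μg/mL) dissolved in DMSO (up to 0.63%). Incubated 18 h at 37 °C, growth read at OD620. MIC taken as lowest concentration showing no growth versus MH broth control.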

[2] = tested on: Staphylococcus aureus; assay: Antibacterial activity against scottish methicillin-resistant Staphylococcus aureus isolate 106 isolated from patient nasal swab after 18 hrs by microtiter plate reader assay; type: functional; conditions: isolate 106, 18 h; method in brief: as §1
[3] = tested on: Staphylococcus aureus; assay: Antibacterial activity against scottish methicillin-resistant Staphylococcus aureus isolate 116 isolated from patient knee abscess after 18 hrs by microtiter plate reader assay; type: functional; conditions: isolate 116, Knee; method in brief: as §1
[4] = tested on: Staphylococcus aureus; assay: Antibacterial activity against epidemic methicillin-resistant Staphylococcus aureus isolate 15 isolated from patient urine infection after 18 hrs by microtiter plate reader assay; type: functional; conditions: isolate 15, Urine; method in brief: as §1
[5] = tested on: Staphylococcus aureus; assay: Antibacterial activity against scottish methicillin-resistant Staphylococcus aureus isolate 105 isolated from patient toe wound after 18 hrs by microtiter plate reader assay; type: functional; conditions: isolate 105, 18 h; method in brief: as §1
[6] = tested on: Staphylococcus aureus; assay: Antibacterial activity against epidemic methicillin-resistant Staphylococcus aureus isolate 16 isolated from patient graft wound after 18 hrs by microtiter plate reader assay; type: functional; conditions: isolate 16, 18 h; method in brief: as §1
[7] = tested on: Staphylococcus aureus; assay: Antibacterial activity against Staphylococcus aureus ATCC 25923 after 18 hrs by microtiter plate reader assay; type: functional; conditions: ATCC 25923, 18 h
[8] = tested on: Staphylococcus aureus; assay: Antibacterial activity against scottish methicillin-resistant Staphylococcus aureus isolate 124 isolated from patient open wound after 18 hrs by microtiter plate reader assay; type: functional; conditions: isolate 124, 18 h; method in brief: as §1
[9] = tested on: Staphylococcus aureus; assay: Antibacterial activity against scottish methicillin-resistant Staphylococcus aureus isolate 161 (PF161) isolated from patient thigh abscess after 18 hrs by microtiter plate reader assay; type: functional; conditions: isolate 161, Thigh muscle; method in brief: as §1
[10] = tested on: Staphylococcus aureus; assay: Antibacterial activity against scottish methicillin-resistant Staphylococcus aureus isolate 126 isolated from patient nasal swab after 18 hrs by microtiter plate reader assay; type: functional; conditions: isolate 126, 18 h; method in brief: as §1
[11] = tested on: Staphylococcus aureus; assay: Antibacterial activity against scottish methicillin-resistant Staphylococcus aureus […] isolated from patient arm cellulitis after 18 hrs by microtiter plate reader assay; type: functional; conditions: isolate 153, 18 h; method in brief: as §1
[12] = tested on: Staphylococcus aureus; assay: Antibacterial activity against scottish methicillin-resistant Staphylococcus aureus isolate 161 (PF161d) isolated from patient buttock abscess after 18 hrs by microtiter plate reader assay; type: functional; conditions: isolate 161, 18 h; method in brief: as §1
[13] = tested on: Escherichia coli; assay: Antibacterial activity against Escherichia coli ATCC 25922 by agar diffusion method with regression line analysis

SMILES | MIC [1] | MIC [2] | MIC [3] | MIC [4] | MIC [5] | MIC [6] | MIC [7] | MIC [8] | MIC [9] | MIC [10] | MIC [11] | MIC [12] | MIC [13]
CO[C@H]1/C=C/O[C@@]2(C)Oc3c(C)c(O)c4c(O)c(c(/C=N/N5CCN(C)CC5)c(O)c4c3C2=O)NC(=O)/C(C)=C\C=C\[C@H](C)[C@H](O)[C@@H](C)[C@@H](O)[C@@H](C)[C@H](OC(C)=O)[C@@H]1C [RIFAMPIN] | 0.002 µg/mL (≈ 0.00243 µM) | 0.004 µg/mL (≈ 0.00486 µM) | 0.002 µg/mL (≈ 0.00243 µM) | 0.002 µg/mL (≈ 0.00243 µM) | 0.002 µg/mL (≈ 0.00243 µM) | 4 µg/mL (≈ 4.86 µM) | – | – | – | – | – | – | –
CC(=O)O[C@H]1[C@H](C)[C@H](O)[C@H](C)[C@@H](O)[C@@H](C)/C=C/C=C\C(=O)NC2=C(C)C(=O)c3c(c(O)c(C)c4c3[C@H](O)[C@](C)(O/C=C/[C@H](O)[C@H]1C)O4)C2=O [CHAXAMYCIN D] | 0.06 µg/mL (≈ 0.0878 µM) | 0.25 µg/mL (≈ 0.366 µM) | 0.13 µg/mL (≈ 0.19 µM) | 0.06 µg/mL (≈ 0.0878 µM) | 0.13 µg/mL (≈ 0.19 µM) | > 32 µg/mL | 0.05 µg/mL (≈ 0.0731 µM) | 0.13 µg/mL (≈ 0.19 µM) | 0.13 µg/mL (≈ 0.19 µM) | 0.13 µg/mL (≈ 0.19 µM) | 0.25 µg/mL (≈ 0.366 µM) | 0.25 µg/mL (≈ 0.366 µM) | 1.21 µg/mL (≈ 1.77 µM)
